Results gathered from unrelated publications.
Compare with care: the assays were run in different laboratories.
Target: Proto-oncogene tyrosine-protein kinase ROS (ROS1, Homo sapiens, UniProt P08922)

O=C1NC(c2ccccn2)Sc2ccccc21 (stereo not drawn)
remaining binding (cell-free assay, competition with immobilised ligand; 1 µM): 95%

CNC(=O)c1cc2c(Oc3ccc(NC(=O)C4(C(=O)Nc5ccc(F)cc5)CC4)cc3)ccnc2cc1OC
inhibition (enzyme activity, inhibitor, radiometric; 1 µM): 89%

CCCS(=O)(=O)Nc1ccc(F)c(C(=O)c2c[nH]c3ncc(-c4ccc(Cl)cc4)cc23)c1F
inhibition (enzyme activity, inhibitor; 1 µM): < 10%

CCOc1cc(-c2nncn2C)ccc1Nc1ncc2cc(C)nc(NCC(C)(C)C)c2n1
inhibition (enzyme activity, inhibitor, FRET; 1 µM): 31%

CC(=O)c1c(NS(C)(=O)=O)c2cc(-c3ccc(Cl)cc3)c(-c3ccc(Cl)cc3Cl)nc2n(C)c1=O
remaining binding (cell-free assay, competition with immobilised ligand; 1 µM): 100%

N#CCCc1ccc2c(c1)-c1[nH]c3ccc([N+](=O)[O-])cc3c1CC(=O)N2
remaining signal (cell-free assay; 0.5 µM): 71%

COCCOc1nc(-c2ccc(Cl)nc2)nc2c1CN(C(=O)c1ncn3ccccc13)CC2
remaining binding (cell-free assay, competition with immobilised ligand; 0.1 µM): 100%

CNC(=O)c1cc(Oc2ccc(NC(=O)Nc3ccc(Cl)c(C(F)(F)F)c3)cc2)ccn1
remaining signal (cell-free assay; 0.5 µM): 95.7%

COc1cc2nccc(Oc3ccc(NC(=O)c4c5n(n(-c6ccc(F)cc6)c4=O)CCCC5)cc3)c2cc1OC
inhibition (enzyme activity, inhibitor; 0.1 µM): 26%

COc1cc2ncnc(Nc3ccc(Oc4ccccc4)c(C)c3C)c2cc1OC
inhibition (enzyme activity, inhibitor; 1 µM): -2%

Cc1ccc(Nc2nccc(N(C)c3ccc4c(C)n(C)nc4c3)n2)cc1S(N)(=O)=O
inhibition (enzyme activity, inhibitor; 10 µM): 13%

O=C(Nc1cnn(-c2csc(C(=O)NC3COC3)c2)c1)Nc1c(F)cccc1Cl
remaining activity (enzyme activity, inhibitor; 5 µM): 85.5%

CC1=C(C#N)C(c2ccc3c(c2)c(NC(=O)c2ccccc2C)nn3C)C(C#N)=C(C)N1
remaining binding (cell-free assay, competition with immobilised ligand; 1 µM): 100%

C=CC(=O)Nc1cc(Nc2nccc(Nc3cc(Cl)c(F)cc3C(C)(C)O)n2)c(OC)cc1N1CC[C@@H](N(C)C)C1
inhibition (enzyme activity, inhibitor; 1 µM): 51%

Cc1ccc(C(=O)Nc2ccc(CN3CCN(C)CC3)c(C(F)(F)F)c2)cc1C#Cc1cnc2cccnn12
remaining activity (enzyme activity; 23.5 nM): 78%

CNCc1ccc(-c2cc(-c3nc(-c4ccc(S(=O)(=O)C(C)C)cc4)cnc3N)on2)cc1
inhibition (enzyme activity, inhibitor; 0.4 µM): 0%

C[S+]([O-])c1ccc(-c2nc(-c3ccncc3)c(-c3ccc(F)cc3)[nH]2)cc1 (stereo not drawn)
remaining signal (cell-free assay; 0.5 µM): 94.4%

CN1CC(Oc2cnc(C#N)cc2-c2ccn3nc(NC(=O)C4CC4)cc3c2)C1
inhibition (enzyme activity, inhibitor; 1 µM): 8%

COc1cc2c(Nc3ccc(Br)cc3F)ncnc2cc1OCC1CCN(C)CC1
remaining signal (cell-free assay; 0.5 µM): 76.5%

CNC(=O)Nc1ccc2c(c1)[C@@]1(CC2)OC(=O)N(CC(=O)N(Cc2ccc(F)cc2)[C@@H](C)C(F)(F)F)C1=O
remaining binding (cell-free assay, competition with immobilised ligand; 1 µM): 87%

Cc1ccc(NC(=O)c2ccc(C)c(C(F)(F)F)c2)cc1C#Cc1nn(C2CCC(O)CC2)c2ncnc(N)c12 (stereo not drawn)
remaining signal (cell-free assay; 10 µM): 82%

CC(=O)N1CCC(c2ccc(C(=O)NC(=N)N)cc2C(F)(F)F)CC1
remaining binding (cell-free assay, competition with immobilised ligand; 1 µM): 100%

CC(C)(C)c1nc(-c2cccc(NS(=O)(=O)c3c(F)cccc3F)c2F)c(-c2ccnc(N)n2)s1
remaining activity (enzyme activity, inhibitor, radiometric; 1 µM): 96%

Cc1c(NC(=O)c2cc(C(N)=O)nc3cc(F)ccc23)c(C(F)(F)F)nn1Cc1ccc(C#N)cc1
remaining binding (cell-free assay, competition with immobilised ligand; 1 µM): 99%

CCN(CC)c1ccc(C2=NNC(=O)CC2C)cc1[N+](=O)[O-] (stereo not drawn)
remaining activity (enzyme activity, inhibitor; 10 µM): 106%

CCC(=O)N[C@H]1CC[C@@H](C(=O)N(C)c2ccc(-c3nc4ccccc4o3)cc2)C1
remaining binding (cell-free assay, competition with immobilised ligand; 1 µM): 93%

CCN(CC)CCNC(=O)c1c(C)[nH]c(/C=C2\C(=O)Nc3ccc(F)cc32)c1C
inhibition (enzyme activity, inhibitor; 10 µM): 35%
